The text below walks through data of article PMC9904295 (Drug Delivery, 2023).

The test system of one data set is SW620 cells. Nature of the data set: In vivo antitumor efficacy in xenograft tumor-bearing mice. Further details: species or system BALB/c nude mice. Conditions: xenograft tumor-bearing nude mice, i.v. once a week. Put shortly:
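Male BALB/c nude mice (18–20 g) were inoculated with 3 × 10^6 SW620 cells at the right third fat pad. At tumors of about 100–200 mm3 they were randomised into six groups, with 5% glucose as control. Test compound was given i.v. by tail vein once a week for 4 weeks at 5 or 10 mg/kg (free form) or 5, 10 or 20 mg/kg (nanoparticle). Tumor volume (L × W × W/2) and body weight were measured three times weekly, and RTV = V/V0. Tumors were weighed at the end; n = 6, mean ± SD, Student's t test.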

Data set [1] is described as follows: Pharmacokinetic study in rats, intravenous. Format: in vivo, Sprague-Dawley rats. Conditions: i.v., 5 mg/kg in OXA. Put shortly: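 Twelve Sprague-Dawley rats (half male) were split into two groups and given one i.v. dose equivalent to 5 mg/kg. The free drug was prepared in 5% glucose. Retro-orbital blood was taken at 0.083–24 h and centrifuged at 12,000 rpm for 5 min. Plasma drug was measured by UPLC-MS/MS and total Pt by ICP-MS. Non-compartmental analysis gave AUC, Cmax, t1/2, MRT and CL; mean ± SD, n = 6.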

Data set [2] can be described thus: Toxicity evaluation after repeated dosing. The class given is in vivo. Conditions: ICR mice. In short, it runs like this: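 Male ICR mice (17–18 g) were randomised into six groups (n = 10), with 5% glucose as control. Test compound was given i.v. every 3 days for five doses at 7.5 or 10 mg/kg (free form) or 7.5, 10 or 15 mg/kg drug-equivalent (nanoparticle). At the end, organs were harvested for viscera index, whole blood was taken for routine counts, and serum TP, ALB, UREA and Cr were measured. Data are mean ± SD, Student's t test.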

Setting [3] is: analyte total Pt (ICP-MS) in plasma.

Take `O=C1[O][Pt]2([NH][C@@H]3CCCC[C@H]3[NH]2)[O]C1=O` [OXA, oxaliplatin]: the “tumor growth inhibition, dose dependence” value in the data set with SW620 cells was “dose-dependent tumor growth inhibition”. Further, in data set [1] (analyte OXA in plasma), the AUC0-t came out at 1940 ± 390 ng·h/mL, the “AUC0-∞” value was 2030 ± 550 ng·h/mL, the CL is recorded as 2,580 ± 560 mL/h/kg and the Cmax turned out to be 9580 ± 1420 ng/mL. Moreover, in data set [1] (analyte OXA in plasma), the T1/2 is on record as 0.16 ± 0.07 h and the Vz is given as 567 ± 70 mL/kg. Moreover, in data set [1] (setting [3]), the AUC0-t was 13000 ± 3440 ng·h/mL, the “AUC0-∞” value stood at 19980 ± 5650 ng·h/mL, the CL is 127.98 ± 36.2 mL/h/kg and the highest concentration (Cmax) was 4760 ± 680 ng/mL. Besides, in data set [1] (setting [3]), the T1/2 is 17.52 ± 0.52 h and the Vz is listed as 3,220 ± 818 mL/kg. The UREA result in data set [2] (10 mg/kg i.v. every 3 days for five times) is on record as “significant decrease”. For the same molecule, the “biochemical indexes (TP, ALB, UREA, Cr)” value in data set [2] (i.v. every 3 days for five times, except UREA at 10 mg/kg) is recorded as “No significant change”.

For orientation: Cmax means the peak of the concentration-time curve. Usually Vz stands for a proportionality between amount in the body and measured concentration, not a real space.
